The record followed here is ChEMBL document CHEMBL1268877, “Novel rhodanine derivatives induce growth inhibition followed by apoptosis” (Bioorg Med Chem Lett, 2010).

pIC50: −log10 of the molar value. Active and inactive are the calls of the source. No cut-off for these calls is given here.

The subject of data set [1] is CCRF-CEM. The data set can be described thus: Cytotoxicity against human CEM cells after 48 hrs by trypan blue assay. The class given is functional, cell-based. The gist of the method:
(§1)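 Trypan blue exclusion on CEM T-cell leukemia cells given 10, 50, 100 or 250 µM compound (DMSO as vehicle control); live cells counted every 24 h after addition until control culture reached stationary phase; independent experiments; IC50 estimated at 48 and 72 h.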

Data set [2] deals with CCRF-CEM. The data set can be described thus: Cytotoxicity against human CEM cells after 72 hrs by trypan blue assay. The class given is functional, cell-based. The method, boiled down:
as §1

In data set [3] the test system is CCRF-CEM. The data set can be described thus: Cytotoxicity against human CEM cells at 10 to 250 uM by trypan blue assay. The class given is functional, cell-based. The following applies: TDE = time-dependent effect. The gist of the method: as §1
The subject of data set [4] is CCRF-CEM. Put plainly: Cytotoxicity against human CEM cells after 6 days by trypan blue assay. The class given is functional, cell-based. The method, boiled down:
as §1

The test system of data set [5] is CCRF-CEM. Put plainly: Cytotoxicity against human CEM cells at 250 uM after 6 days by trypan blue assay. The class given is functional, cell-based. The method, boiled down: as §1
For data set [6], the system named is CCRF-CEM. The data set can be described thus: Cytotoxicity against human CEM cells at 10 uM after 24 to 48 hrs by MTT assay. The data set is classed as functional, cell-based. The method, boiled down:
(§2)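 CEM T-cell leukemia cells cultured with 10, 50, 100 and 250 µM compound (DMSO vehicle control), harvested after 24 and 48 h for MTT assay; percent viable cells calculated taking DMSO-treated cells as 100%; SD from three independent experiments.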

Data set [7] can be described thus: Cytotoxicity against human 8E5 cells at 250 uM after 24 to 48 hrs by MTT assay. The data set is classed as cell-based.
Data set [8] has as its system CCRF-CEM. Put plainly: Cytotoxicity against human CEM cells at 10 to 250 uM by LDH release assay. The class given is functional, cell-based. The following applies: TDE = time-dependent effect. The gist of the method:
(§3)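 LDH release measured at 490 nm from CEM cells exposed to 10, 50, 100 and 250 µM compound for 24, 48 and 72 h; expressed as percent LDH release; SD from three independent experiments.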

Data set [9] has as its system CCRF-CEM. The data set can be described thus: Cytotoxicity against human CEM cells after 24 to 72 hrs by LDH release assay. The data set is classed as functional, cell-based. The gist of the method:
as §3

Data set [10] relates to CCRF-CEM. The data set can be described thus: Antiproliferative activity against human CEM cells assessed as inhibition of [3H]thymidine incorporation at 10 to 250 uM after 24 to 48 hrs by scintillation counting. The class given is functional, cell-based. The method, boiled down: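 [3H]-thymidine added to CEM T-cell leukemia cells treated with 10, 50, 100 or 250 µM compound; radioactive counts per minute (cpm) calculated and plotted; data from independent experiments.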

Data set [11] relates to CCRF-CEM. The data set can be described thus: Induction of cell cycle arrest in human CEM cells assessed as accumulation at subG1 phase at 10 to 250 uM after 48 hrs by propidium iodide staining-based FACS analysis. The class given is functional. The gist of the method:
(§4)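 CEM cells treated 48 h with 10, 20, 50, 100 or 250 µM compound or DMSO vehicle, then fixed, stained with propidium iodide and analysed by flow cytometry (10,000 cells per sample); percent cells in subG1, G1, S and G2/M quantified; SD from three independent experiments.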

For data set [12], the system named is CCRF-CEM. Put plainly: Induction of cell cycle arrest in human CEM cells assessed as decrease in accumulation at G2/M phase at 10 to 250 uM after 48 hrs by propidium iodide staining-based FACS analysis. The class given is functional. The method, boiled down: as §4
The test system of data set [13] is CCRF-CEM. Put plainly: Induction of cell cycle arrest in human CEM cells assessed as decrease in accumulation at G1 phase at 10 to 250 uM after 48 hrs by propidium iodide staining-based FACS analysis. The class given is functional. The method, boiled down: as §4
The subject of data set [14] is CCRF-CEM. The data set can be described thus: Induction of cell cycle arrest in human CEM cells assessed as accumulation at S phase at 10 to 50 uM after 48 hrs by propidium iodide staining-based FACS analysis. The class given is functional. The method, boiled down:
as §4

Data set [15] concerns CCRF-CEM. Put plainly: Induction of apoptosis in human CEM cells assessed as chromosomal DNA fragmentation at 20 uM after 72 hrs by agarose gel electrophoresis. The class given is functional, cell-based. The gist of the method:
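Chromosomal DNA extracted from CEM cells treated with 20 µM compound and harvested at 12, 24, 36, 48 and 72 h (DMSO control), then resolved on 1% agarose gel beside a 2-log DNA ladder.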

Data set [16] concerns CCRF-CEM. Put plainly: Cytotoxicity against human CEM cells assessed as mild induction of ROS production at 20 uM after 4 hrs by H2DCFDA staining-based flow cytometry. The class given is functional, cell-based. The method, boiled down:
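CEM cells treated with 20 µM compound for 1, 2 and 4 h; ROS production quantified by flow cytometry, with unstained and dye-stained cells as references and H2O2 as positive control.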

The subject of data set [17] is CCRF-CEM. The data set can be described thus: Cytotoxicity against human CEM cells at 10 to 250 uM after 24 to 48 hrs by MTT assay. The class given is functional, cell-based. The method, boiled down:
as §2

Data set [18] is described as follows: Cytotoxicity against human 8E5 cells at 10 to 250 uM after 24 to 48 hrs by MTT assay. The class given is cell-based.

Consider `CCN1C(=O)/C(=C\c2ccccc2)SC1=S`, for which the pIC50 in the data set with CCRF-CEM [1] is 5.10; in the data set with CCRF-CEM [2], 5.22. Also, the Activity result with CCRF-CEM [3] is “tde”; in the data set on CCRF-CEM [4], “Dose-dependent effect”; in data set [7], “Toxic”; with CCRF-CEM [8], “tde”; in the data set on CCRF-CEM [9], “Dose-dependent effect”. Moreover, the result in the data set with CCRF-CEM [5], with CCRF-CEM [6], with CCRF-CEM [11], with CCRF-CEM [12], in the data set on CCRF-CEM [13] and in the data set with CCRF-CEM [14] was Active. In addition, the result in the data set with CCRF-CEM [15] and with CCRF-CEM [16] was Active. Moreover, the inhibition entry in the data set on CCRF-CEM [10] was “Active”.
As to `CCN1C(=O)C(=C(C)C)OC1=S`, the pIC50 was 4.10 in the data set on CCRF-CEM [1] and 4.30 with CCRF-CEM [2]. In addition, the Activity entry with CCRF-CEM [3] was “tde”; in the data set on CCRF-CEM [4] it was “Dose-dependent effect”; in data set [18], “Non-toxic”. Further, the result with CCRF-CEM [5] and in the data set on CCRF-CEM [17] was Active.
In the case of `CC(C)=C1C(=O)N(C)C(=S)N1C`, the negative logarithm of the IC50 (pIC50) in the data set with CCRF-CEM [1] is 4.15; with CCRF-CEM [2], 4.40. Moreover, the Activity result in the data set on CCRF-CEM [3] is “tde”; with CCRF-CEM [4] it was “Dose-dependent effect”; in [18], “Non-toxic”. The outcome in the data set on CCRF-CEM [5] and in the data set on CCRF-CEM [17] was Active.
